Legend:
[1] = Oral bioavailability in monkey; assay type: ADME, organism-based, Macaca mulatta; details: rhesus monkey, in vivo
[2] = Oral bioavailability in dog; assay type: ADME, organism-based, Canis lupus familiaris; details: in vivo
[3] = Drug metabolism in human assessed as parent compound level in feces at 50 mg, po after up to 168 hrs by LC-MS/MS analysis; assay type: ADME, organism-based; details: read-out: Drug metabolism
Liver microsome [4] = assay: Drug metabolism in human liver microsomes assessed as formation of 5-hydroxy saxagliptin Michaelis-Menten kinetic analysis; assay type: ADME
Summary of the method: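 M2 formation kinetics measured in triplicate at twelve saxagliptin concentrations from 1 to 800 µM. Enzyme source was pooled HLM (0.25 mg/ml, 30 min, 37°C) or expressed CYP3A4 or CYP3A5 (10 pmol/ml, 10 min). Incubations contained 1 mM NADPH and 2 mM MgCl2 in phosphate buffer pH 7.4.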

Hepatocyte [5] = assay: Cytotoxicity against human hepatocytes up to 25 uM by lactate dehydrogenase assay; assay type: cell-based
Hepatocyte [6] = assay: Induction of CYP3A4 mRNA expression in human hepatocytes assessed as testosterone 6beta-hydroxylation up to 25 uM by LC-MS/MS analysis; assay type: ADME, cell-based
Summary of the method: (§1)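 Primary hepatocytes from three donors treated once daily for 3 days: saxagliptin 0.2–25 µM, M2 0.2–100 µM, 0.1% DMSO as vehicle. Microsomal activity assayed by LC-MS/MS: phenacetin 100 µM with 0.02 mg/ml protein (CYP1A2), bupropion 250 µM with 0.02 mg/ml (CYP2B6), testosterone 200 µM with 0.01 mg/ml (CYP3A4). mRNA measured by TaqMan qPCR as 2^ΔCT relative to endogenous control and DMSO.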

Cytochrome P450 3A4 [7] = biological target: T1, Cytochrome P450 3A4 (Homo sapiens, UniProt P08684); assay: Drug metabolism assessed as human CYP3A4-mediated 5-hydroxy saxagliptin formation at 10 uM after 30 mins by LC-MS/MS analysis; assay type: ADME; details: recombinant enzyme, 0.5 h
[8] = Drug metabolism in human assessed as metabolite level in urine at 50 mg, po up to 168 hrs by LC-MS/MS analysis; assay type: ADME, organism-based; details: in vivo
Summary of the method: (§2)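 Single 50-mg oral solution dose of [14C]saxagliptin (91.5 µCi) given to healthy male subjects after a 10-h fast. Urine collected as 0–12 h and 12–24 h pools, then in 24-h intervals to 168 h. Saxagliptin and M2 measured by validated positive-ESI LC-MS/MS with MRM; urine standard curves 25–5000 ng/ml for saxagliptin and 50–10,000 ng/ml for M2.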

[9] = Drug metabolism in human liver microsomes assessed as compound turnover at 10 uM after 1 hr by LC-MS/MS analysis in presence of NADPH; assay type: ADME; details: read-out: Drug metabolism
Summary of the method: (§3)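 Pooled HLM at 1 mg/ml protein, incubated with 10 µM [14C]saxagliptin and 1 mM NADPH in 100 mM phosphate buffer pH 7.4 at 37°C for 60 min. Quenched with ice-cold acetonitrile; supernatant analysed by LC-MS/MS and off-line radioanalysis.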

[10] = Drug level in human urine treated with 50 mg, po of [14C]saxagliptin up to 168 hrs by LC-MS/MS analysis; assay type: ADME, organism-based; details: in vivo; summary of the method: as §2
Cytochrome P450 3A4 [11] = biological target: T1, Cytochrome P450 3A4; assay: Inhibition of CYP3A4 in human liver microsomes assessed as testosterone 6beta-hydroxylation after 3 mins by LC-MS/MS analysis in presence of NADPH; assay type: ADME
Cytochrome P450 1A2 = biological target: T2, Cytochrome P450 1A2 (Homo sapiens, UniProt P05177); assay: Inhibition of CYP1A2 in human liver microsomes assessed as phenacetin O-deethylation preincubated for 15 mins by LC-MS/MS analysis in presence of NADPH; assay type: ADME
T2 sequence (P05177 whole entry): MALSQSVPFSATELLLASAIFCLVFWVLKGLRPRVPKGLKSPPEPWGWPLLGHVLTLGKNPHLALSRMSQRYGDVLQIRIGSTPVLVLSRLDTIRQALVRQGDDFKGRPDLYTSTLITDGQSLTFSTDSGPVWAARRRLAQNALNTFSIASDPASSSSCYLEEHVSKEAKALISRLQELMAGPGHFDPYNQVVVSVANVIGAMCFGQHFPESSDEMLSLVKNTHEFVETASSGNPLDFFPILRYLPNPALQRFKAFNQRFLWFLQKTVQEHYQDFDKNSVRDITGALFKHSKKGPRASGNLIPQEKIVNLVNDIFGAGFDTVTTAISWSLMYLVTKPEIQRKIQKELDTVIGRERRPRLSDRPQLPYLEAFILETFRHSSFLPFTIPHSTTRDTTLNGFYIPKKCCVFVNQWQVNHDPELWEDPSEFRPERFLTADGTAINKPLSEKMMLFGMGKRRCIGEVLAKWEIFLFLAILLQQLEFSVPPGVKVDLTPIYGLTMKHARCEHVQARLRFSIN

Hepatocyte [12] = assay: Induction of CYP2B6 mRNA expression in human hepatocytes assessed as bupropion hydroxylation up to 100 uM by LC-MS/MS analysis; assay type: ADME, cell-based; summary of the method: as §1
Cytochrome P450 3A4 [13] = biological target: T1, Cytochrome P450 3A4; assay: Inhibition of CYP3A4 in human liver microsomes assessed as midazolam 1'-hydroxylation after 3 mins by LC-MS/MS analysis; assay type: ADME
Cytochrome P450 3A4 [14] = biological target: T1, Cytochrome P450 3A4; assay: Inhibition of CYP3A4 in human liver microsomes assessed as midazolam 1'-hydroxylation preincubated for 15 mins by LC-MS/MS analysis; assay type: ADME
Hepatocyte [15] = assay: Induction of CYP3A4 mRNA expression in human hepatocytes assessed as testosterone 6beta-hydroxylation up to 100 uM by LC-MS/MS analysis; assay type: ADME, cell-based; summary of the method: as §1
Liver microsome [16] = assay: Drug level in human liver microsomes treated with 10 uM of [14C]saxagliptin after 1 hr by LC-MS/MS analysis in presence of NADPH; assay type: ADME; summary of the method: as §3
Cytochrome P450 2A6 [17] = biological target: T3, Cytochrome P450 2A6 (Homo sapiens, UniProt P11509); assay: Inhibition of CYP2A6 in human liver microsomes assessed as coumarin 7-hydroxylation preincubated for 15 mins by LC-MS/MS analysis in presence of NADPH; assay type: ADME
T3 sequence (P11509 whole entry): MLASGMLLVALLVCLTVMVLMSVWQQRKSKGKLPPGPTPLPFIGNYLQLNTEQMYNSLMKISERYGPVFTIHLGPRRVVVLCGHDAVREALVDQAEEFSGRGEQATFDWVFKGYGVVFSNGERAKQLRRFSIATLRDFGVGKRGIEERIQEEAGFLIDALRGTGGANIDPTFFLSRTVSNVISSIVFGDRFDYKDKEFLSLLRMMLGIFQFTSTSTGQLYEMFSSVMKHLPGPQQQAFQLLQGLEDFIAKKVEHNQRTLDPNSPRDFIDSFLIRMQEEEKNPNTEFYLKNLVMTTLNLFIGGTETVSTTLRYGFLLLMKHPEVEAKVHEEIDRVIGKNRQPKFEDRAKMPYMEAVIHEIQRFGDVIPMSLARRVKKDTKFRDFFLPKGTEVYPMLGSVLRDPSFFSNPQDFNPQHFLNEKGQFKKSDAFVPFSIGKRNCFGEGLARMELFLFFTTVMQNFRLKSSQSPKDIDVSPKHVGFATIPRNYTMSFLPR

Hepatocyte [18] = assay: Induction of CYP1A2 mRNA expression in human hepatocytes assessed as phenacetin O-deethylation up to 100 uM by LC-MS/MS analysis; assay type: ADME, cell-based; summary of the method: as §1
Cytochrome P450 2A6 [19] = biological target: T3, Cytochrome P450 2A6; assay: Inhibition of CYP2A6 in human liver microsomes assessed as coumarin 7-hydroxylation after 3 mins by LC-MS/MS analysis in presence of NADPH; assay type: ADME

T1 sequence (P08684 whole entry): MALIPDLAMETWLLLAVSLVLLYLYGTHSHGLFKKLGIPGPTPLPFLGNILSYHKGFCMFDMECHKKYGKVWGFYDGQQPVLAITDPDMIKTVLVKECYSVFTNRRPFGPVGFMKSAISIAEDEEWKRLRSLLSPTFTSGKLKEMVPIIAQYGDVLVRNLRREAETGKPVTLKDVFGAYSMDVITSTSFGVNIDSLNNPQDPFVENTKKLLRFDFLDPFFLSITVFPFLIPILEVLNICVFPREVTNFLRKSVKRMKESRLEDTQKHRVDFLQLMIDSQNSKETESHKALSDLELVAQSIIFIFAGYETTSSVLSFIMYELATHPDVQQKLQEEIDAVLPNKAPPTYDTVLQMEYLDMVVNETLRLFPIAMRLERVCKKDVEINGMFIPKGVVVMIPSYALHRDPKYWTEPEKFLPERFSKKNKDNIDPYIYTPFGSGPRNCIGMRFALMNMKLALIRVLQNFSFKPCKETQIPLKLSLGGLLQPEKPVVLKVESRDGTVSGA

Work on `N#C[C@@H]1C[C@@H]2C[C@@H]2N1C(=O)[C@@H](N)C12CC3CC(CC(O)(C3)C1)C2` [SAXAGLIPTIN ANHYDROUS] yielded a bioavailability [1] of 51%, a bioavailability [2] of 76% and a dose excreted at 168 h [3] of 0.5%. For the same molecule, the Km (Liver microsome [4]) was 94.8 µM, the Vmax (Liver microsome [4]) was 496 pmol/min and the Activity (Hepatocyte [5]) was “Non-toxic”. For the same molecule, the Activity (Hepatocyte [6]) was “Not Active”, the Drug metabolism (Cytochrome P450 3A4 [7]) was “metabolite_detected” and the Drug metabolism [8] was “metabolite_detected”. It also gave a metabolised at 1 h, 10 µM [9] of 32%.

In the case of `N#C[C@@H]1C[C@@H]2C[C@@H]2N1C(=O)[C@@H](N)C12CC3CC(O)(CC(O)(C3)C1)C2`, the Drug metabolism [10] is reported as “metabolite_detected”, the IC50 (Cytochrome P450 3A4 [11]) is reported as over 200 µM and the IC50 (Cytochrome P450 1A2) is reported as over 200 µM. For the same molecule, the Activity (Hepatocyte [12]) was “Not Active”, the IC50 (Cytochrome P450 3A4 [13]) was over 200 µM and the IC50 (Cytochrome P450 3A4 [14]) was over 200 µM. The Activity (Hepatocyte [15]) was “Not Active”, the Drug metabolism (Liver microsome [16]) was “metabolite_detected” and the IC50 (Cytochrome P450 2A6 [17]) was over 200 µM. For the same molecule, the Activity (Hepatocyte [18]) was “Not Active” and the IC50 (Cytochrome P450 2A6 [19]) was over 200 µM.

— ChEMBL document CHEMBL3526095, “Characterization of the in vitro and in vivo metabolism and disposition and cytochrome P450 inhibition/induction profile of saxagliptin in human” (Drug Metab Dispos, 2012)
